In brackets after ≈: the same amount, converted by molar mass.
Tests used:
Plasmodium berghei [1] = assay: Antiplasmodial activity against Plasmodium berghei NK65 infected in Swiss Webster mice (Mus musculus) assessed as average parasitaemia at 3.3 mg/kg, perorally administered 1 day after infection for 3 days measured after 7 days post infection; assay type: functional; conditions: route oral
Summary of the method: (§1)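 Male Swiss Webster mice (18-20 g, ≥5/group) inoculated i.p. with 2×10^7 P. berghei NK-65 parasitized RBC; oral dosing (100 μl, SSV or dilute HCl vehicle) once daily for 3 days from day 1; Giemsa-stained tail blood smears days 5–28; inhibition is % decrease versus untreated controls on day 5.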

Plasmodium berghei [2] = assay: Antiplasmodial activity in Plasmodium berghei NK65 infected in Swiss Webster mice (Mus musculus) assessed as survivability at 1.1 mg/kg, perorally administered 1 day after infection for 3 days measured after 28 days post infection; assay type: functional; conditions: route oral
Summary of the method: (§2)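 Male Swiss Webster mice (18-20 g), at least 5 per group, inoculated i.p. with 2×10^7 P. berghei NK-65-parasitized red cells from a donor mouse. Oral dosing (100 μl, in SSV or 0.01 M HCl dilutions) from day one post-infection on a 3-day schedule (modified Peters test). Giemsa-stained tail-blood smears read from day 5 to day 28. Cure means no parasitemia through day 28.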

HeLa [3] = assay: Cell cycle arrest in human HeLa cells assessed as increase in G0/G1 phase accumulation at 3 uM after 24 hrs by FACS analysis; assay type: functional
Plasmodium berghei [4] = assay: Antiplasmodial activity against Plasmodium berghei NK65 infected in Swiss Webster mice (Mus musculus) assessed as average parasitaemia at 5 mg/kg, perorally administered 1 day after infection for 3 days measured after 14 days post infection; assay type: functional; conditions: route oral
Plasmodium berghei [5] = assay: Antiplasmodial activity against Plasmodium berghei NK65 infected in Swiss Webster mice (Mus musculus) assessed as inhibition of parasitaemia at 5 mg/kg, perorally administered 1 day after infection for 3 days measured after 5 days post infection; assay type: functional; conditions: route oral
Plasmodium berghei [6] = assay: Antiplasmodial activity against Plasmodium berghei NK65 infected in Swiss Webster mice (Mus musculus) assessed as average parasitaemia at 10 mg/kg, perorally administered 1 day after infection for 3 days measured after 14 days post infection; assay type: functional; conditions: route oral
Plasmodium berghei [7] = assay: Antiplasmodial activity against Plasmodium berghei NK65 infected in Swiss Webster mice (Mus musculus) assessed as survivability at 3.3 mg/kg, perorally administered 1 day after infection for 3 days measured after 28 days post infection; assay type: functional; conditions: route oral; summary of the method: as §2
Plasmodium berghei [8] = assay: Antiplasmodial activity against Plasmodium berghei NK65 infected in Swiss Webster mice (Mus musculus) assessed as average parasitaemia at 50 mg/kg, perorally administered 1 day after infection measured after 21 days post infection; assay type: functional; conditions: route oral
Summary of the method: (§3)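 Male Swiss Webster mice (18-20 g, ≥5/group) inoculated i.p. with 2×10^7 P. berghei NK-65 parasitized RBC, given a single oral dose (100 μl, SSV or dilute HCl vehicle); parasitemia by Giemsa-stained tail blood smears days 5–28; activity as % decrease versus untreated controls on day 5.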

Plasmodium berghei [9] = assay: Antiplasmodial activity against Plasmodium berghei NK65 infected in Swiss Webster mice (Mus musculus) assessed as average parasitaemia at 10 mg/kg, perorally administered 1 day after infection for 3 days measured after 28 days post infection; assay type: functional; conditions: route oral; summary of the method: as §1
Plasmodium berghei [10] = assay: Antiplasmodial activity against Plasmodium berghei NK65 infected in Swiss Webster mice (Mus musculus) assessed as parasitaemia cure at 50 mg/kg, perorally administered 1 day after infection measured after 28 days post infection; assay type: functional; conditions: route oral
Summary of the method: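 P. berghei NK-65 infection in male Swiss Webster mice (18-20 g; 2×10^7 parasitized erythrocytes i.p.; ≥5 per group). A single oral dose of 100 μl, diluted in SSV or 0.01 M HCl, then observation for toxicity signs and body weight. Parasitemia read from Giemsa-stained tail smears from day 5 through day 28. Mice free of parasitemia through day 28 counted as cured.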

Plasmodium berghei [11] = assay: Antiplasmodial activity against Plasmodium berghei NK65 infected in Swiss Webster mice (Mus musculus) assessed as average parasitaemia at 200 mg/kg, perorally administered 1 day after infection measured after 5 days post infection; assay type: functional; conditions: Plasmodium berghei, NK65, route oral
Summary of the method: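 Male Swiss Webster mice (18-20 g), at least 5 per group, were inoculated ip with 2×10^7 P. berghei NK-65-parasitized red cells from a donor mouse and given a single oral dose (100 μl). Stock was made in SSV or 0.1 M HCl and diluted in SSV or 0.01 M HCl. Parasitemia was read from Giemsa-stained tail blood smears from day 5 to day 28. Cure meant no parasitemia through day 28.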

Plasmodium berghei [12] = assay: Antiplasmodial activity against Plasmodium berghei NK65 infected in Swiss Webster mice (Mus musculus) assessed as survivability at 10 mg/kg, perorally administered 1 day after infection for 3 days measured after 28 days post infection; assay type: functional; conditions: route oral
[13] = Selectivity index, ratio of IC50 for african green monkey (Cercopithecus aethiops) Vero cells to IC50 for chloroquine-sensitive Plasmodium falciparum; assay type: toxicity, cell-based
Plasmodium berghei [14] = assay: Antiplasmodial activity against Plasmodium berghei NK65 infected in Swiss Webster mice (Mus musculus) assessed as average parasitaemia at 5 mg/kg, perorally administered 1 day after infection for 3 days measured after 10 days post infection; assay type: functional; conditions: route oral
HeLa [15] = assay: Cytotoxicity against human HeLa cells after 48 hrs by trypan blue exclusion assay; assay type: functional
Plasmodium berghei [16] = assay: Antiplasmodial activity against Plasmodium berghei NK65 infected in Swiss Webster mice (Mus musculus) assessed as average parasitaemia at 10 mg/kg, perorally administered 1 day after infection for 3 days measured after 10 days post infection; assay type: functional; conditions: route oral
Plasmodium berghei [17] = assay: Antiplasmodial activity against Plasmodium berghei NK65 infected in Swiss Webster mice (Mus musculus) assessed as average parasitaemia at 10 mg/kg, perorally administered 1 day after infection for 3 days measured after 21 days post infection; assay type: functional; conditions: route oral
[18] = system: Mycobacterium tuberculosis; assay: Antimycobacterial activity against Mycobacterium tuberculosis; assay type: functional
Plasmodium berghei [19] = assay: Antiplasmodial activity against Plasmodium berghei NK65 infected in Swiss Webster mice (Mus musculus) assessed as average parasitaemia at 10 mg/kg, perorally administered 1 day after infection for 3 days measured after 7 days post infection; assay type: functional; conditions: route oral
HeLa [20] = assay: Cell cycle arrest in human HeLa cells assessed as decrease in G2/M phase accumulation at 10 uM after 24 hrs by FACS analysis; assay type: functional; design: scale not given: the % may be the effect or the level left
Plasmodium berghei [21] = assay: Antiplasmodial activity against Plasmodium berghei NK65 infected in Swiss Webster mice (Mus musculus) assessed as average parasitaemia at 3.3 mg/kg, perorally administered 1 day after infection for 3 days measured after 21 days post infection; assay type: functional; conditions: route oral; summary of the method: as §1
Plasmodium berghei [22] = assay: Antiplasmodial activity against Plasmodium berghei NK65 infected in Swiss Webster mice (Mus musculus) assessed as average parasitaemia at 50 mg/kg, perorally administered as single dose measured after 5 days of inoculation; assay type: functional; conditions: NK65, 120 h, route oral; summary of the method: as §3
Plasmodium berghei [23] = assay: Antiplasmodial activity against Plasmodium berghei NK65 infected in Swiss Webster mice (Mus musculus) assessed as average parasitaemia at 3.3 mg/kg, perorally administered 1 day after infection for 3 days measured after 14 days post infection; assay type: functional; conditions: route oral; summary of the method: as §1
Plasmodium berghei [24] = assay: Antiplasmodial activity against Plasmodium berghei NK65 infected in Swiss Webster mice (Mus musculus) assessed as average parasitaemia at 100 mg/kg, perorally administered 1 day after infection measured after 10 days post infection; assay type: functional; conditions: route oral
Plasmodium berghei [25] = assay: Antiplasmodial activity against Plasmodium berghei NK65 infected in Swiss Webster mice (Mus musculus) assessed as average parasitaemia at 3.3 mg/kg, perorally administered 1 day after infection for 3 days measured after 28 days post infection; assay type: functional; conditions: route oral; summary of the method: as §1

**Q.** Which results are given for `O[C@]12C=C(c3nccc4c3[nH]c3ccccc34)[C@@H]3CCN(CCCC/C=C\CC1)C[C@@]31C[C@@H]3/C=C\CCCCN3[C@H]12` [MANZAMINE A]?
**A.** inhibition in vivo at 3.3 mg/kg (Plasmodium berghei [1]): 2.8%; inhibition in vivo at 1.1 mg/kg (Plasmodium berghei [2]): 50%; Activity (HeLa [3]): 56.2%; inhibition in vivo at 5 mg/kg (Plasmodium berghei [4]): 13.5%; inhibition in vivo at 5 mg/kg (Plasmodium berghei [5]): 88%; inhibition in vivo at 10 mg/kg (Plasmodium berghei [6]): 0.9%; inhibition in vivo at 3.3 mg/kg (Plasmodium berghei [7]): 100%; inhibition in vivo at 50 mg/kg (Plasmodium berghei [8]): 5.2%; inhibition in vivo at 10 mg/kg (Plasmodium berghei [9]): 3.3%; inhibition in vivo at 50 mg/kg (Plasmodium berghei [10]): 60%; inhibition in vivo at 200 mg/kg (Plasmodium berghei [11]): 0%; inhibition in vivo at 10 mg/kg (Plasmodium berghei [12]): 100%; Ratio IC50 [13]: 44; inhibition in vivo at 5 mg/kg (Plasmodium berghei [14]): 7.8%; Activity (HeLa [15]): 2 µg/mL; inhibition in vivo at 10 mg/kg (Plasmodium berghei [16]): 0.4%; inhibition in vivo at 10 mg/kg (Plasmodium berghei [17]): 1.9%; MIC [18]: 1.56 µg/mL (≈ 2.84 µM); inhibition in vivo at 10 mg/kg (Plasmodium berghei [19]): 0.2%; Activity (HeLa [20]): 13.6%; inhibition in vivo at 3.3 mg/kg (Plasmodium berghei [21]): 21.6%; inhibition in vivo at 50 mg/kg (Plasmodium berghei [22]): 0%; inhibition in vivo at 3.3 mg/kg (Plasmodium berghei [23]): 11.9%; inhibition in vivo at 100 mg/kg (Plasmodium berghei [24]): 0%; inhibition in vivo at 3.3 mg/kg (Plasmodium berghei [25]): 53.9%

From ChEMBL document CHEMBL1157729, “Structure-activity relationship and mechanism of action studies of manzamine analogues for the control of neuroinflammation and cerebral infections” (J Med Chem, 2010)
